Active and inactive are the calls of the source. Cut-off read from the data, not from the text of the source, unless noted: active = inhibition above about 30%; inactive = the rest.
Columns and labels:
[1] = reduced viability of SK-BR-3 breast cancer cells – cell-based, 24 h, human, pilot screen (AID 572;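 active = viability at or below 10% of carrier control in both of two separate runs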;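 note: compound exposure lasted between 18 and 24 h rather than exactly 24 h; 100% = carrier-treated control wells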); conditions: SK-BR-3 viability, CellTiter-Glo luminescence, at 10 µM, stronger effect = lower value
[2] = HUVEC growth inhibition – cell-based, human, primary screen (AID 575;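 active = viability at or below 30% in both replicate assays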;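 note: 100% = median of untreated cell wells with 0.1% DMSO on each plate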); conditions: HUVEC proliferation, CellTiter-Glo luminescence, 72 h; at 10 µM; stronger effect = lower value
Outline: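 Test system: HUVEC primary cells. Quantity: 1250 endothelial cells in each well. Dosing: single-point 10 µM, DMSO 0.1% final. Incubation: 72 h treatment at 37 °C. Measured by: CTG luminescence. Control set: DMSO cell controls and MePR drug controls. Plate: collagen-coated 384-well format.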

[3] = H69AR cell proliferation blockers – human, duplicate replicates, primary screen (AID 580;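 active = viability at or under a set limit in both replicates, limit being median viability minus 3 SD, cut at about 48% in these data, passing the limit was not always enough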;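 note: 100% = mean luminescence of untreated wells and 0% = no signal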); conditions: H69AR lung tumor cells viability, ATP luminescence, 72 h; at 10 µM; stronger effect = lower value
[4] = MRP1 drug-resistance reversers in H69AR cells – cell-based, doxorubicin co-treatment, pilot screen (AID 601;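 active = viability loss from added drug above about 55%, and viability with drug at most 40%, in both replicates, limit read from the data, passing the limit was not always enough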); conditions: CellTiter-Glo, 72 h, at 10 µM; for differential viability (reversal): stronger effect = higher value
[5] = yeast transport mutant growth inhibition pilot in 384-well plates, post-Golgi transport modulator project (AID 636; in the data active = inhibition above about 31%); conditions: absorbance 615 nm, about 18 h, stronger effect = higher value
[6] = growth suppression of yeast trafficking mutant, preliminary HTS, modulators of trafficking downstream of Golgi apparatus project, 1536-format plate, OD 615 nm (AID 637); conditions: yeast transport mutant growth, absorbance 615 nm, 18 h; stronger effect = higher value
[7] = H69AR cells + 2 uM doxorubicin, measured here: viability with 2 uM doxorubicin, stronger effect = lower value
[8] = H69AR cells, compound alone cytotoxicity

| Compound | viability [1] | viability [2] | viability [3] | differential viability (reversal) ([4]; H69AR cells + 2 uM doxorubicin) | viability [4, 7] | viability [4, 8] | inhibition [5] | inhibition [6] |
| --- | --- | --- | --- | --- | --- | --- | --- | --- |
| Cc1nnc(SCCn2c(Br)nc3c2c(=O)n(C)c(=O)n3C)s1 | 95% (inactive) | 106% (inactive) | 98.2% (inactive) | 0.705% (inactive) | 97.5% | 98.2% | -1.76% (inactive) | -5.09% (inactive) |
| CCOc1cc2[nH]c(=O)n(CCC(=O)NCCc3ccc(OC)c(OC)c3)c(=O)c2cc1OCC | 103% (inactive) | 75.4% (inactive) | 96.8% (inactive) | 17.1% (inactive) | 79.7% | 96.8% | -3.38% (inactive) | -0.98% (inactive) |
| Cc1cc(NC(=O)CCCC(=O)Nc2ccc(F)cc2)no1 | 101% (inactive) | 96.8% (inactive) | 97% (inactive) | -0.445% (inactive) | 97.5% | 97% | -1.56% (inactive) | -1.48% (inactive) |
| CCOC(=O)N1CCC(n2c(=S)[nH]c3cc(OC)c(OC)cc3c2=O)CC1 | 114% (inactive) | 59.5% (inactive) | 57.1% (inactive) | -2.02% (inactive) | 59.1% | 57.1% | -4.16% (inactive) | -1.27% (inactive) |
| O=C(COC(=O)c1cccc(S(=O)(=O)N2CCc3ccccc32)c1)NC1CCS(=O)(=O)C1 (stereo unspecified) | 90% (inactive) | 114% (inactive) | 102% (inactive) | 0.47% (inactive) | 101% | 102% | -4.05% (inactive) | -7.64% (inactive) |
| COc1ccccc1-n1c(SCC(=O)NC(C)(C)C)nnc1-c1ccco1 | 82% (inactive) | 104% (inactive) | 96.1% (inactive) | -15.2% (inactive) | 111% | 96.1% | -4.79% (inactive) | -3.45% (inactive) |
| Cc1[nH]nc(N=CC2=C(O)CC(C)(C)CC2=O)c1-c1ccccc1 | 85% (inactive) | 100% (inactive) | 88.6% (inactive) | -6.69% (inactive) | 95.3% | 88.6% | -0.95% (inactive) | 1.09% (inactive) |
| O=C(CSc1ccccc1C(=O)NCCCN1CCCC1=O)NCc1ccco1 | 108% (inactive) | 102% (inactive) | 82.3% (inactive) | 2.32% (inactive) | 80% | 82.3% | -3.6% (inactive) | 6% (inactive) |
| O=C(NCC1CCCO1)C1CCC(CNS(=O)(=O)c2ccccc2)CC1 (stereo unspecified) | 101% (inactive) | 81.6% (inactive) | 90.3% (inactive) | 5.42% (inactive) | 84.8% | 90.3% | 1.95% (inactive) | -1.31% (inactive) |
| O=C(CCn1c(=O)c2ccccc2n(CC(=O)NCCC2=CCCCC2)c1=O)NCc1ccco1 | 99% (inactive) | 90.9% (inactive) | 92.2% (inactive) | 5.12% (inactive) | 87% | 92.2% | -5.06% (inactive) | -2.79% (inactive) |
| Cc1nn(C)cc1C1C2=C(CC(C)(C)CC2=O)OC2=C1C(=O)CC(C)(C)C2 | 74% (inactive) | 110% (inactive) | 89.8% (inactive) | -5.79% (inactive) | 95.6% | 89.8% | -6.62% (inactive) | 0.18% (inactive) |
| CC(=O)OCC(=O)[C@@]1(O)CC[C@H]2[C@@H]3CCC4=CC(=O)CC[C@]4(C)[C@H]3[C@@H](O)C[C@@]21C | 101% (inactive) | 74.1% (inactive) | 100% (inactive) | 2.38% (inactive) | 97.7% | 100% | -4.29% (inactive) | -1.17% (inactive) |
